Assays:
MDA-MB-468 xenografts = assay: MDA-MB-468 xenograft tumor growth; assay type: in vivo, mice; settings: MDA-MB-468, 50 mg/kg p.o. once daily, 30 d; p < 0.001, n=7
TEL-Jak2 = TEL-Jak2 (Homo sapiens, UniProt O60674+P41212); assay: Stat5 phosphorylation in Ba/F3 TEL-Jak2 cells; assay type: cell-based
MEF-Stat3-YFP tumors = assay: MEF-Stat3-YFP tumor growth in athymic mice; assay type: in vivo; settings: 50 mg/kg p.o. once daily, relative to vehicle; p = 0.001, n=6
TEL-Jak3 = assay: Stat5 phosphorylation in Ba/F3 TEL-Jak3 cells; assay type: cell-based; settings: at or below 1 µM
pStat3 Tyr705 [1] = assay: Pharmacodynamics in xenograft tumor lysates and sections; assay type: in vivo, mice
[2] = system: 786-0 xenografts expressing Stat3C; assay: 786-0 Stat3C xenograft tumor growth; assay type: in vivo, mice; settings: 786-0 expressing Stat3C, 50 mg/kg, 41 d
Jak1 = settings: enzymatic assays, at Km ATP
pStat3 Tyr705 [3] = assay: pStat3 in MEF-Stat3-YFP tumor lysates; assay type: in vivo, mice; settings: 2 h post treatment, 50 mg/kg
panel of 82 kinases = assay: Kinase selectivity panel of 82 kinases; assay type: biochemical; settings: 0.10 µM, at or near Km for ATP; count includes Jak2
Summary of the method: (§1)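 Kinase selectivity panel of 82 kinases chosen to span the kinome by binding-site similarity and gatekeeper residue. Each kinase was assayed with ATP at or near its Km. The test compound was tested at three concentrations: 0.01, 0.10 and 1.0 µM. Percent inhibition was scored, and kinases inhibited by more than 50% were counted.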

[4] = system: DU145, MDAH2774, and MDA-MB-468 cells; assay: 72 h viability assay in solid tumor cell lines; assay type: cell-based; settings: Homo sapiens
TEL-Jak1 = assay: Stat5 phosphorylation in Ba/F3 TEL-Jak1 cells; assay type: cell-based; settings: at or below 1 µM
MDAH2774 xenografts = assay: MDAH2774 xenograft tumor growth; assay type: in vivo, mice; settings: 26 d, p < 0.001, n=10
[5] = system: 786-0 renal cell carcinoma vector control xenografts; assay: 786-0 vector control xenograft tumor growth; assay type: in vivo, mice; settings: 50 mg/kg, 41 d, p = 0.038, n = 10
LN-17 cells = assay: LN-17 prostate cancer cells: pStat3, MTS viability, Annexin V; assay type: cell-based, human
DU145 xenografts = assay: DU145 xenograft tumor growth; assay type: in vivo, mice; settings: DU145, 50 mg/kg p.o. once daily, 26 d; p < 0.001, n=7
pStat3 Tyr705 [6] = assay: Constitutive pStat3 in DU145, MDA-MB-468 and MDAH2774 cells; assay type: cell-based, human; settings: 2 h, DU145, MDA-MB-468, MDAH2774
Aurora A = Aurora A in kinase panel; assay type: biochemical
Summary of the method: as §1

TEL-Tyk2 = assay: Stat5 phosphorylation in Ba/F3 TEL-Tyk2 cells; assay type: cell-based; settings: at or below 1 µM
Jak2 kinase = Jak2 kinase (Homo sapiens, UniProt O60674); assay: Jak2 kinetic studies; assay type: biochemical
Sequence of Jak2 kinase (O60674 808-1132): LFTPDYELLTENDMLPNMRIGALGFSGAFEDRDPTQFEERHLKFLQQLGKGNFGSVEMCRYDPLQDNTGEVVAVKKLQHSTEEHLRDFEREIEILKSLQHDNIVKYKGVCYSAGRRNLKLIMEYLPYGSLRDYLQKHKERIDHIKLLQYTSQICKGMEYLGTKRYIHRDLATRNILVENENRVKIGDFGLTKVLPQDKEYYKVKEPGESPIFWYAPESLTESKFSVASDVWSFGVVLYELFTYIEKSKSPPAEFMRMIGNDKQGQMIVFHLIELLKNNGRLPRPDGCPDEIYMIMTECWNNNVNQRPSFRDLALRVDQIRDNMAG

Sequence of TEL-Jak2 (O60674 849-1132 limits assumed, one chain of several): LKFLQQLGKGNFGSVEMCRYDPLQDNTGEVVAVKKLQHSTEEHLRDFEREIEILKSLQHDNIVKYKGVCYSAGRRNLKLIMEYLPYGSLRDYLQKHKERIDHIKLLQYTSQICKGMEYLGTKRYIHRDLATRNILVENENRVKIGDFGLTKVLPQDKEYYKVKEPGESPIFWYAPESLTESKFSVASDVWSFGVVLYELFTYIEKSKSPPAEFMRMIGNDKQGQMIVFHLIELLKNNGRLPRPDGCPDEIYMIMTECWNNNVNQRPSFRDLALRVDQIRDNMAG

Cc1cc(Nc2nc(N[C@@H](C)c3ncc(F)cn3)ncc2Cl)n[nH]1 [AZD1480]
growth inhibition (MDA-MB-468 xenografts): 111% | IC50 (TEL-Jak2): 46 nM | tumor growth inhibition (MEF-Stat3-YFP tumors): 58% | inhibition of STAT5 phosphorylation (TEL-Jak3): little or no inhibition | pHisH3 staining (mitotic marker) (pStat3 Tyr705 [1]; MDAH2774 xenografts, 30 mg/kg, up to 16h post-dose): No modulation | recovery of pStat3 Tyr705 expression (pStat3 Tyr705 [1]; by 16 h after single 30 mg/kg dose, MDAH2774 xenografts): fully recovered | duration of significant inhibition of pStat3 (pStat3 Tyr705 [1]; single dose of 30 mg/kg, MDAH2774 xenografts): > 10 h | expression of p44/42 pMAPK and pAKT Ser473 in tumors (pStat3 Tyr705 [1]; treated tumors compared to control animals): No significant change | inhibition of pStat3 Tyr705 in tumor lysates (pStat3 Tyr705 [1]; xenografts harvested 2 h post treatment): Complete inhibition | growth inhibition [2]: no growth inhibition | lethal toxicity or weight loss (doses tested, 26 days of dosing): No lethal toxicity or weight loss | red blood cell counts (mouse, in vivo, 10 mg/kg): no changes | red blood cell counts decrease (mouse, in vivo, 30 mg/kg): approximately 13% | Jak2 selectivity over Jak1 (Jak1): marginal selectivity over Jak1 | pStat3 Tyr705 in tumors (pStat3 Tyr705 [3]): abolished | kinases inhibited by greater than 50% (panel of 82 kinases): 11/82 | GI50 [4]: 2400 to 5400 nM | inhibition of STAT5 phosphorylation (TEL-Jak1): little or no inhibition | growth inhibition (MDAH2774 xenografts; MDAH2774, 10 mg/kg twice daily p.o.): 71% | growth inhibition (MDAH2774 xenografts; MDAH2774, 30 mg/kg twice daily p.o., tumor regression): 139% | growth inhibition [5]: 48% | pStat3 Tyr705 (LN-17 cells; 24 h): Dose-dependent inhibition | apoptotic markers Annexin V and PARP cleavage (LN-17 cells; 72 h): dose-dependent increase | viability (LN-17 cells; MTS, 72 h, charcoal-stripped FBS): loss of viability | growth inhibition (DU145 xenografts): 81% | inhibition of constitutive pStat3 Tyr705 (pStat3 Tyr705 [6]; 0.1 µM): Significant inhibition | inhibition of constitutive pStat3 Tyr705 (pStat3 Tyr705 [6]; 0.25 –0.5 µM): near ablation of signal | Aurora A enzyme activity (Aurora A): inhibited | inhibition of STAT5 phosphorylation (TEL-Tyk2): little or no inhibition | Ki (Jak2 kinase): 0.26 nM

From PMC2812011 (Cancer cell, 2009)
